Laboratory results published in ChEMBL document CHEMBL5303300, “EUbOPEN Chemogenomics Library - Multiplex” (2023).
Values joined by “and” are separate entries in the source; they are usually repeats but may differ in a detail not shown here. Equal values may be shown once.

System: Fibroblast
Test: Multiplex assay against human fibroblast
Type: toxicity, cell-based
Settings: number of replicates 2
How it was run: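 Per cents of healthy-nucleus cells form the tubulin, mitochondrial-mass and membrane-permeability phenotype values. Live cells were stained at seeding with Hoechst33342, BioTracker Green Microtubule Cytoskeleton Dye, MitoTracker Red and Annexin V Alexa Fluor 680. After compound addition they were imaged on a CQ1 microscope at 37°C and 5% CO2, and CellPathfinder machine-learning gating split them into Hoechst high-intensity objects or normal cells, normal cells into healthy, pyknosed or fragmented nuclei, and pyknosed cells into mitotic or apoptotic.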

[1] = 12 h, 1 µM, compound concentration 1 uM
[2] = 12 h, 10 µM, compound concentration 10 uM
[3] = 24 h, 1 µM, compound concentration 1 uM
[4] = 24 h, 10 µM, compound concentration 10 uM
[5] = 48 h, 1 µM, compound concentration 1 uM
[6] = 48 h, 10 µM, compound concentration 10 uM

Compound: OC(c1ccc(-c2ccc(CN3CCN(Cc4ccncc4)CC3)cc2)c(F)c1)(C(F)(F)F)C(F)(F)F
- Population Apoptotic (%) [1]: 54% and 23%
- Population Fragmented Nuclei (%) [1]: 5% and 6%
- Population Healthy Nuclei (%) [1]: 43% and 70%
- Population Hoechst High Intensity Objects (%) [1]: 0%
- Population Membrane Permeable-Phenotype (%) [1]: 8% and 3%
- Population Mitochondria Different-Phenotype (%) [1]: 0% and 1%
- Population Mitotic Cells (%) [1]: 45% and 76%
- Population Normal (%) [1]: 100%
- Population Pyknosed Nuclei (%) [1]: 50% and 23%
- Population Tubulin-Different-Phenotype (%) [1]: 6% and 8%
- Total Cell Count [1]: 108 and 164
- Population Apoptotic (%) [2]: 31% and 45%
- Population Fragmented Nuclei (%) [2]: 10% and 16%
- Population Healthy Nuclei (%) [2]: 70% and 63%
- Population Hoechst High Intensity Objects (%) [2]: 0%
- Population Membrane Permeable-Phenotype (%) [2]: 6% and 8%
- Population Mitochondria Different-Phenotype (%) [2]: 0% and 3%
- Population Mitotic Cells (%) [2]: 68% and 55%
- Population Normal (%) [2]: 100% and 99%
- Population Pyknosed Nuclei (%) [2]: 18% and 19%
- Population Tubulin-Different-Phenotype (%) [2]: 24% and 25%
- Total Cell Count [2]: 156 and 204
- Population Apoptotic (%) [3]: 61% and 55%
- Population Fragmented Nuclei (%) [3]: 6% and 10%
- Population Healthy Nuclei (%) [3]: 45% and 65%
- Population Hoechst High Intensity Objects (%) [3]: 0%
- Population Membrane Permeable-Phenotype (%) [3]: 12% and 7%
- Population Mitochondria Different-Phenotype (%) [3]: 2% and 3%
- Population Mitotic Cells (%) [3]: 38% and 44%
- Population Normal (%) [3]: 100%
- Population Pyknosed Nuclei (%) [3]: 47% and 23%
- Population Tubulin-Different-Phenotype (%) [3]: 16% and 15%
- Total Cell Count [3]: 109 and 151
- Population Apoptotic (%) [4]: 44% and 45%
- Population Fragmented Nuclei (%) [4]: 7% and 13%
- Population Healthy Nuclei (%) [4]: 74% and 61%
- Population Hoechst High Intensity Objects (%) [4]: 0%
- Population Membrane Permeable-Phenotype (%) [4]: 3% and 7%
- Population Mitochondria Different-Phenotype (%) [4]: 1% and 3%
- Population Mitotic Cells (%) [4]: 56% and 54%
- Population Normal (%) [4]: 99% and 100%
- Population Pyknosed Nuclei (%) [4]: 17% and 24%
- Population Tubulin-Different-Phenotype (%) [4]: 16% and 23%
- Total Cell Count [4]: 144 and 197
- Population Apoptotic (%) [5]: 74% and 80%
- Population Fragmented Nuclei (%) [5]: 16% and 17%
- Population Healthy Nuclei (%) [5]: 53% and 61%
- Population Hoechst High Intensity Objects (%) [5]: 0%
- Population Membrane Permeable-Phenotype (%) [5]: 11% and 5%
- Population Mitochondria Different-Phenotype (%) [5]: 0%
- Population Mitotic Cells (%) [5]: 25% and 19%
- Population Normal (%) [5]: 100%
- Population Pyknosed Nuclei (%) [5]: 29% and 21%
- Population Tubulin-Different-Phenotype (%) [5]: 11% and 12%
- Total Cell Count [5]: 118 and 167
- Population Apoptotic (%) [6]: 73% and 77%
- Population Fragmented Nuclei (%) [6]: 14% and 16%
- Population Healthy Nuclei (%) [6]: 73% and 71%
- Population Hoechst High Intensity Objects (%) [6]: 0%
- Population Membrane Permeable-Phenotype (%) [6]: 6% and 4%
- Population Mitochondria Different-Phenotype (%) [6]: 0% and 2%
- Population Mitotic Cells (%) [6]: 26% and 22%
- Population Normal (%) [6]: 100%
- Population Pyknosed Nuclei (%) [6]: 11% and 12%
- Population Tubulin-Different-Phenotype (%) [6]: 16% and 12%
- Total Cell Count [6]: 162 and 183

Compound: Cn1cc(-n2cnc3c(NCc4nc5cc(Cl)c(Cl)cc5[nH]4)nc(N4CCOCC4)nc32)cn1
- Population Apoptotic (%) [1]: 39% and 65%
- Population Healthy Nuclei (%) [1]: 79% and 57%
- Population Hoechst High Intensity Objects (%) [1]: 0% and 3%
- Population Membrane Permeable-Phenotype (%) [1]: 7%
- Population Mitochondria Different-Phenotype (%) [1]: 2% and 3%
- Population Mitotic Cells (%) [1]: 60% and 34%
- Population Normal (%) [1]: 100% and 96%
- Population Pyknosed Nuclei (%) [1]: 15% and 19%
- Population Tubulin-Different-Phenotype (%) [1]: 29% and 27%
- Total Cell Count [1]: 211 and 225
- Population Apoptotic (%) [2]: 55% and 51%
- Population Fragmented Nuclei (%) [2]: 10% and 19%
- Population Healthy Nuclei (%) [2]: 59% and 60%
- Population Hoechst High Intensity Objects (%) [2]: 0%
- Population Membrane Permeable-Phenotype (%) [2]: 25% and 27%
- Population Mitochondria Different-Phenotype (%) [2]: 3% and 5%
- Population Mitotic Cells (%) [2]: 44% and 48%
- Population Normal (%) [2]: 100%
- Population Pyknosed Nuclei (%) [2]: 30% and 20%
- Population Tubulin-Different-Phenotype (%) [2]: 74% and 81%
- Total Cell Count [2]: 147 and 142
- Population Apoptotic (%) [3]: 89% and 85%
- Population Fragmented Nuclei (%) [3]: 27% and 14%
- Population Healthy Nuclei (%) [3]: 32% and 46%
- Population Hoechst High Intensity Objects (%) [3]: 6% and 1%
- Population Membrane Permeable-Phenotype (%) [3]: 12%
- Population Mitochondria Different-Phenotype (%) [3]: 2% and 1%
- Population Mitotic Cells (%) [3]: 10% and 14%
- Population Normal (%) [3]: 93% and 98%
- Population Pyknosed Nuclei (%) [3]: 40% and 38%
- Population Tubulin-Different-Phenotype (%) [3]: 28% and 53%
- Total Cell Count [3]: 229 and 205
- Population Apoptotic (%) [4]: 63% and 65%
- Population Fragmented Nuclei (%) [4]: 10% and 19%
- Population Healthy Nuclei (%) [4]: 62% and 59%
- Population Hoechst High Intensity Objects (%) [4]: 0%
- Population Membrane Permeable-Phenotype (%) [4]: 14%
- Population Mitochondria Different-Phenotype (%) [4]: 6% and 13%
- Population Mitotic Cells (%) [4]: 36% and 34%
- Population Normal (%) [4]: 99%
- Population Pyknosed Nuclei (%) [4]: 27% and 21%
- Population Tubulin-Different-Phenotype (%) [4]: 79% and 85%
- Total Cell Count [4]: 149 and 148
- Population Apoptotic (%) [5]: 93% and 94%
- Population Fragmented Nuclei (%) [5]: 27% and 13%
- Population Healthy Nuclei (%) [5]: 12% and 16%
- Population Hoechst High Intensity Objects (%) [5]: 5% and 0%
- Population Membrane Permeable-Phenotype (%) [5]: 12% and 29%
- Population Mitochondria Different-Phenotype (%) [5]: 4% and 3%
- Population Mitotic Cells (%) [5]: 6% and 5%
- Population Normal (%) [5]: 94% and 99%
- Population Pyknosed Nuclei (%) [5]: 60% and 69%
- Population Tubulin-Different-Phenotype (%) [5]: 36% and 61%
- Total Cell Count [5]: 218 and 190
- Population Apoptotic (%) [6]: 81% and 87%
- Population Fragmented Nuclei (%) [6]: 15% and 19%
- Population Healthy Nuclei (%) [6]: 35% and 38%
- Population Hoechst High Intensity Objects (%) [6]: 1% and 0%
- Population Membrane Permeable-Phenotype (%) [6]: 20% and 11%
- Population Mitochondria Different-Phenotype (%) [6]: 22% and 19%
- Population Mitotic Cells (%) [6]: 18% and 12%
- Population Normal (%) [6]: 98% and 100%
- Population Pyknosed Nuclei (%) [6]: 49% and 41%
- Population Tubulin-Different-Phenotype (%) [6]: 74% and 78%
- Total Cell Count [6]: 154 and 134
